# High-throughput results deposited in PubChem BioAssay by Johns Hopkins Ion Channel Center.
# Shown are actives, neighbours in structure and some others; about 3.5% of the full set was active somewhere.
# MrgX1 agonist – agonists of human MrgX1 receptor, primary screen, HEK293 cells, Fluo-4 calcium flux; Mas-related G-protein coupled receptor member X1 (Homo sapiens), Q96LB2; Fluo-4 calcium fluorescence, agonist mode; active compounds read high; B-score at 10 µM; actives 0.44% (n = 310,000); AID 588627, 2011;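 active = calcium response B-score plate-corrected fluorescence ratio at least 3 library SD, with starting fluorescence B-score inside 5 SD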
# Target sequence (Q96LB2 whole entry, looked up): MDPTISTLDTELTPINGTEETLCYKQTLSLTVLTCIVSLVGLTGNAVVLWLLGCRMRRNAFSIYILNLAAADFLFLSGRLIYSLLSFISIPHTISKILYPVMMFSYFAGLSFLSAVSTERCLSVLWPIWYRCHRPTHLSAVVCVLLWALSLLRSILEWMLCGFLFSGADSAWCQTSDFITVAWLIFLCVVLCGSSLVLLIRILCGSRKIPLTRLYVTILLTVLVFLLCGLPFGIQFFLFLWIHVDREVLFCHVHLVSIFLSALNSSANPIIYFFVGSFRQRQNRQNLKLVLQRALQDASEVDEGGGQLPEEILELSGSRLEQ
#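 Test system: HEK293 cells stably expressing human MrgX1 receptor; amount: 15,000 cells per well; doses: compound delivered in addition one of three; times: overnight plating before 1 h dye loading; detection: Fluo-4 NW calcium-flux fluorescence, kinetic read; read-out basis: B-scored fluorescence response ratio; controls: positive and negative controls per plate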
# RGS4 block – RGS4 inhibitors, primary screen, cell-based, HEK293 M3R inducible RGS4, calcium flux; Regulator of G-protein signaling 4 (Homo sapiens), P49798; Fluo-4 calcium flux; active compounds read high; triggered by carbachol at its EC20; B-score at 10 µM; actives 0.45% (n = 310,000);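 active = B-score, a plate-corrected calcium signal, over three deviations above library mean, with baseline fluorescence within five deviations of library mean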;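 note: RGS4 expression induced by doxycycline in cells with stable M3 receptor; B-score is computed from the integrated fluorescence ratio over baseline after carbachol; higher B-score means a larger calcium signal and so more RGS4 inhibition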
# Target sequence (P49798 whole entry, looked up): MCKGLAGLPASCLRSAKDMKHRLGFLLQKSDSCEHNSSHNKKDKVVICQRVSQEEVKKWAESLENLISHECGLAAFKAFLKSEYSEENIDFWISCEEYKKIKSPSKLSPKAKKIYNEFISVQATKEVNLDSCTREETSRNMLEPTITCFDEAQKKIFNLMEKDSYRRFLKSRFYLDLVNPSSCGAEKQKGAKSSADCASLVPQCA
# MrgX1 antagonist – antagonists of human MrgX1 receptor, primary screen, HEK293 cells, Fluo-4 calcium flux | B-score at 10 µM | actives 1.3% (n = 310,000) | BAM8-22 antagonism; active compounds read low;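 active = calcium-response B-score plate-corrected more than 3 library SD below zero, starting fluorescence within 5 deviations, no agonist response on first addition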;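 note: peak minus trough fluorescence over baseline after final BAM8-22 challenge near maximal dose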
# RGS4 act – RGS4 potentiators or activators, primary screen, cell-based, HEK293 M3R inducible RGS4, calcium flux. carbachol calcium flux Fluo4; active compounds read low. B-score at 10 µM. actives 0.92% (n = 310,000);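 active = B-score of the integrated calcium signal more than 4 SD below the library mean, with starting fluorescence not abnormally high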;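 note: negative B-score means reduced calcium response which marks RGS4 activation or potentiation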
#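 Reagent: ECmax carbachol challenge; Test system: M3R-expressing HEK293 line, RGS4 induced by doxycycline; Schedule: overnight RGS4 induction, 30 min dye load 37 °C, 20 min compound RT; Detection: calcium dye Fluo4 fluorescence; Read-out: Agonist-evoked peak-minus-minimum fluorescence over baseline, integrated ratio, B score.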
# MrgX1 allo act – positive allosteric modulators of MrgX1, primary screen, HEK293 cells, Fluo-4 calcium flux. Mas-related G-protein coupled receptor member X1 (Homo sapiens), Q96LB2. FDSS; active compounds read high. B-score at 10 µM. actives 0.63% (n = 310,000);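 active = plate-corrected calcium response at least 3 library SD above typical, normal starting fluorescence, not activating the receptor alone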;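 note: compound read alongside a low EC10 to EC30 dose of BAM8-22 agonist; peak minus trough fluorescence over baseline measured at the second addition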
# RGS4 block valid – enhanced carbachol calcium response, M3R/RGS4 cells, RGS4 inhibitor project, cell-based, validation screen, HEK293 M3R/RGS4, calcium flux; shares compounds with RGS4 block; carbachol calcium Fluo-4 fluorescence; carbachol added at its EC20; 0 = buffer wells, 100 = carbachol control; calcium response, % at 10 µM; actives 65% (n = 1,700);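 active = duplicate-averaged calcium response above the buffer-only control mean plus 5 SD of those controls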;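 note: integrated fluorescence ratio F max minus min over baseline F0; higher response in RGS4-induced cells means RGS4 inhibition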
# M3R Ca ctr – carbachol calcium response in non-induced M3R cells, confirmation, counter-screen for RGS4 inhibitor project, cell-based, HEK293 M3R; carbachol calcium Fluo-4; submaximal (EC20) carbachol stimulus; buffer wells 0%, carbachol control wells 100%; shares compounds with RGS4 block; activity (percent), % at 10 µM; actives 20% (n = 1,900); call rule not given here;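 note: RGS4 induction absent so cells express M3R without RGS4; higher means more calcium signal and flags a non-specific hit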
# M3R basal Ca ctr – second RGS4 inhibitor counter-screen in uninduced cells lacking carbachol; shares compounds with RGS4 block; HEK293 M3R/RGS4 non-induced, Fluo-4 calcium, no carbachol; normalised: buffer wells 0%, carbachol wells 100%; calcium response (agonist-mode artifact), % at 10 µM; actives 22% (n = 1,900); AID 493001;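 active = duplicate-averaged calcium rise in uninduced cells above buffer wells' mean plus 5 SD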
# * hit, by the source's call; i = inactive; nt = not tested or not shown.
SMILES,MrgX1 agonist,RGS4 block,MrgX1 antagonist,RGS4 act,MrgX1 allo act,RGS4 block valid,M3R Ca ctr,M3R basal Ca ctr
CCOC(=O)COc1ccc(/C=C/[N+](=O)[O-])c(OCC(=O)OCC)c1,i,11*,i,i,i,24%*,34%*,i
Cc1ccc(-c2ccc(/C=C3\C(=O)ON=C3c3ccccc3)o2)c([N+](=O)[O-])c1,i,12*,-6.3*,i,i,i,i,14%*
O=C1c2cc(O)cc(O)c2C(=O)c2c1cc(O)c([C@@H](CO)CCO)c2O,i,6.3*,i,i,i,18%*,i,67%*
Cc1ccc(Nc2nc(N)nc(CN3CCN(Cc4ccc5c(c4)OCO5)CC3)n2)cc1Cl,i,6.2*,i,i,i,i,i,i
O=C(COc1ccc([N+](=O)[O-])cc1)NCCC1=CCCCC1,i,5*,i,i,i,i,i,i
O=c1oc2c(-c3cccc(F)c3)cc(O)cc2s1,i,i,i,i,i,nt,nt,nt
CCc1ccc(C(=O)COC(=O)[C@@H](NC(N)=O)[C@@H](C)CC)cc1,i,i,i,i,i,nt,nt,nt
CCOC(=O)CSc1nc2ccc(N)cc2s1,i,i,i,i,i,nt,nt,nt
O=C(NCCc1c[nH]c2ccccc12)c1ccc(F)cc1F,i,i,i,i,i,nt,nt,nt
CCn1cc(Cl)c(C(=O)N2N=C(c3ccc4ccccc4c3)CC2c2ccccc2O)n1 (configuration not stated),i,i,i,i,i,nt,nt,nt
CCC(C)NC(=O)C1CCN(S(=O)(=O)c2cc([N+](=O)[O-])ccc2Cl)CC1 (configuration not stated),i,i,i,i,i,nt,nt,nt
CC(=Nc1ccccc1O)c1sc2ccccc2c1O,i,i,i,i,i,nt,nt,nt
Cc1ccc(N2C(=O)/C(=C/c3cccnc3)SC2=S)cc1,i,i,i,i,i,nt,i,i
Cc1ccc(S(=O)(=O)Nc2cc3c(cc2C#N)OCO3)cc1C(N)=O,i,i,i,i,i,nt,nt,nt
Cc1ccc(/C=c2/sc3n(c2=O)CCCN=3)o1,i,5.3*,i,i,i,i,i,12%*
C/C(=N\N=C(/N)SC1CC(=O)N(c2cccc(Cl)c2)C1=O)c1cccs1 (configuration not stated),i,i,i,i,i,nt,i,i
COC(=O)c1sc(N2C(=O)C(O)=C(C(=O)c3ccc(C)o3)C2c2cc(OC)ccc2OC)nc1C (configuration not stated),i,7.3*,i,i,i,46%*,47%*,i
CCc1c(C)nc2cc(-c3ccc(Cl)cc3)[nH]n2c1=O,i,i,i,i,i,nt,nt,nt
COc1nccc(NCc2ccccc2)c1C#N,i,i,i,i,i,nt,nt,nt
COc1ccc(CCCC(=O)NCc2ccccc2)cc1C,i,i,i,i,i,nt,nt,nt
O=C(CCSc1ccccc1)N1CCCC1,i,i,i,i,i,nt,nt,nt
Oc1ccc(C[C@@H]2CNCCN2CCC23CC4CC(CC(C4)C2)C3)cc1,i,i,i,i,i,nt,i,16%*
C[C@]12C(=O)N(c3cccc(Cl)c3)C(=O)N1[C@H]1c3ccccc3OC[C@@H]1[C@H]2c1ccccc1,i,6*,-6*,i,i,16%*,i,i
CC1CCC(NC(=O)C2CC(=O)N(c3ccc4c(c3)OCCO4)C2)CC1 (configuration not stated),i,i,i,i,i,nt,nt,nt
CCOP(=O)(OCC)/C(C#N)=C/c1ccc([N+](=O)[O-])cc1,i,7.4*,i,i,i,14%*,i,i
SMILES,MrgX1 agonist,RGS4 block,MrgX1 antagonist,RGS4 act,MrgX1 allo act,RGS4 block valid,M3R Ca ctr,M3R basal Ca ctr
O=Cc1s/c(=N\S(=O)(=O)c2ccccc2)n(CCCCl)c1Cl,nt,5.4*,nt,i,nt,9.0%*,i,20%*
S=C(Nc1ccccc1)N1CCC(Cc2ccccc2)CC1,i,i,i,i,i,nt,nt,nt
CCC(C(=O)Nc1ccc(S(=O)(=O)N2CCN(C)CC2)cc1)c1ccccc1 (configuration not stated),i,i,i,i,i,nt,nt,nt
CCn1c(=O)c([N+](=O)[O-])c(Cl)c2ccccc21,i,6.6*,i,i,10*,8.5%*,i,9.5%*
Cc1sc(C(C2C(=O)CC(C)(C)CC2=O)C2C(=O)CC(C)(C)CC2=O)cc1[N+](=O)[O-],i,24*,i,i,i,90%*,50%*,62%*
O=C/C=C/c1c(-c2ccccc2)cc2oc3ccccc3cc1-2,35*,24*,i,i,i,16%*,i,i
Cc1csc(NC(=O)COCC(=O)O)c1-c1nc2ccccc2s1,i,6.8*,i,i,i,22%*,i,i
Cc1c(C)c2c(C)nn(-c3ccccc3)c2[nH]c1=O,i,i,i,i,i,nt,nt,nt
CCCCN(C)C(=O)C1CCC(CNS(=O)(=O)c2ccc3c(c2)CC(C)N3C(=O)C2CC2)CC1 (configuration not stated),i,i,i,i,i,nt,nt,nt
COc1ccc(C(=O)CSc2nc3[nH]ncc3c(=O)[nH]2)cc1,i,i,i,i,i,nt,nt,nt
